From ChEMBL document CHEMBL1123375, “Carbocyclic puromycin: synthesis and inhibition of protein biosynthesis” (1986)
Converted amounts (≈) assume the structure as drawn.

Tests used:
[1] = system: Escherichia coli; test: (§1) Kinetic constant was evaluated by using peptidyl transferase assay against Escherichia coli ribosome system; format: functional
In short: (§2)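 Ac-[14C]-L-Phe-tRNA (21 pmol) prebound 8 min at 28°C to washed E. coli ribosomes (2.78 A260 units) with poly(U), 1.50 mM GTP, FWR, 20 mM Mg(OAc)2, 130 mM Tris-HCl pH 7.5, 130 mM NH4Cl. Reaction started with puromycin compound in water, run for timed intervals, then stopped with NaOH. Ethyl acetate-extracted product counted, blank-corrected. Km and Vmax by Wilkinson analysis, triplicates.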

[2] = system: Escherichia coli; test: as §1; in short: as §2
[3] = species: Rattus norvegicus; test: Substrate efficiency of the compound was evaluated by using peptidyl transferase assay against Rat liver ribosome system; format: functional
In short: (§3)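 Ac-[3H]-L-Phe-tRNA (22 pmol) prebound 60 min at 37°C to rat liver ribosomes (4.0 A260 units) with poly(U), 1.6 mM GTP, FWR, 15 mM Mg(OAc)2, 100 mM Tris-HCl pH 7.5, 100 mM NH4Cl. Mixture added to puromycin compound, 37°C for varying times. Product extracted into ethyl acetate and counted. Km and Vmax by Wilkinson analysis.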

[4] = species: Rattus norvegicus; test: Ratio of kinetic parameter Vmax to that of Km in Rat liver ribosome; design: unit not given here; in short: as §3
[5] = species: Rattus norvegicus; test: (§4) Kinetic constant was evaluated by using peptidyl transferase assay against Rat liver ribosome system; in short: as §3
[6] = Compound was evaluated for the cytotoxicity by using P-388 in vitro assay against P-388 mouse lymphoid leukemia cells in 4 mL of Fischer's medium with 10% horse serum.; format: functional; settings: P388, read-out: ED50 (the source's name)
In short: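 Twofold dilution series in duplicate tubes, each seeded with 4×10^5 cells, incubated 72 h at 37°C, stoppered and held at a 30° angle without agitation, rotated twice daily. Growth read by hemocytometer count, inoculum subtracted. Percent inhibition calculated against controls, ED50 derived from this.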

[7] = system: Escherichia coli; test: Substrate efficiency was evaluated by using peptidyl transferase assay against Escherichia coli ribosome system; format: functional; in short: as §2
[8] = system: Escherichia coli; test: Ratio of kinetic parameter Vmax to that of Km in Escherichia coli ribosome system; design: unit not given here; in short: as §2
[9] = species: Rattus norvegicus; test: Substrate efficiency was evaluated by using peptidyl transferase assay against Rat liver ribosome system; format: functional; in short: as §3
[10] = species: Rattus norvegicus; test: as §4; format: functional; in short: as §3
[11] = species: Rattus norvegicus; test: Substrate efficiency was evaluated by using peptidyl transferase assay against Rat liver ribosome system.; format: functional; in short: as §3

Vmax [2] [c.p.m.] | Efficiency [3] [%] | Ratio [4] | Km [5] [µM] | Vmax [5] [c.p.m.] | Ratio [8] | Efficiency [9] [%] | Km [10] [µM] | Km [2] [µM] | Efficiency [11] [%] | SMILES | Km [1] [µM] | EC50 [6] [µg/mL] | Efficiency [7] [%]
1890 | 42 | 23300 | 610 | 14200 | 8220 | – | – | – | – | COc1ccc(CC(N)C(=O)N[C@H]2[C@@H](O)[C@H](n3cnc4c(N(C)C)ncnc43)O[C@@H]2C)cc1 (stereo partly specified) | 230 | 0.3 (≈ 0.659 µM) | 81
1890 | – | 55700 | – | 14200 | 10200 | 100 | 255 | – | – | COc1ccc(C[C@H](N)C(=O)N[C@H]2[C@@H](O)[C@H](n3cnc4c(N(C)C)ncnc43)O[C@@H]2CO)cc1 [PUROMYCIN] | 186 | 0.3 (≈ 0.636 µM) | 100
850 | – | 12400 | 300 | 3720 | 4540 | 22 | – | – | – | COc1ccc(CC(N)C(=O)N[C@@H]2[C@@H](CO)C[C@@H](n3cnc4c(N(C)C)ncnc43)[C@@H]2O)cc1 (stereo partly specified) | 187 | 0.3 (≈ 0.639 µM) | 45
644 | – | 3160 | 276 | 871 | 3420 | – | – | 188 | 5.7 | COc1ccc(CC(N)C(=O)N[C@@H]2CC[C@@H](n3cnc4c(N(C)C)ncnc43)[C@@H]2O)cc1 (stereo partly specified) | – | 0.8 (≈ 1.82 µM) | 34
